# The full list was thinned out, with hits kept by preference.
# A1 apoptosis 2: A1 inhibitors via caspase activation, primary screen, cell-based, luminescence, HTS, two replicates; AID 2465, 2010; MEF A1-2A-BIM cells, caspase-Glo luminescence, 3 h; percent of clofoctol response, DMSO zero; caspase activation, % (no concentration beside the values); 24,000 tested, under 10 active; in the data active = caspase activation above about 5.9%; inconclusive = no clear call, values can overlap the other calls; inactive = below about 2.2%
#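 Test system – A1-2A-BIM-expressing MEF cells · Input – 2500 cells/well · Medium – RPMI-1640 growth medium with 10% FBS · Compound dosing – 50 nL pinned compound · Timing – 3 h compound exposure at 37 °C · Technique – Caspase-Glo luminescence (DEVD substrate) · Evaluation – Caspase-3/7 activity from luminescence increase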
# T cruzi intra: inhibitors of intracellular Trypanosoma cruzi, primary screen, cell-based, plate reader, single point, set 2 | 22,000 compounds, 4.9% hits | intracellular Trypanosoma cruzi in host cells | activity score (inhibition), % at 5.01 µM; in the data active = activity score above about 55%; inconclusive = no clear call, values can overlap the other calls;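 also: parasites and compound incubated about four days before reading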
# INS-1E ATP HTS: protection of INS-1E cells from cytokine death, primary screen, ATP luminescence, single point; protection from cytokine-induced ATP loss, % at 10 µM; INS-1E cytokine-induced death, 48 h; normalised: neutral wells 0, positive control 100; 20,000 compounds, 0.1% hits;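 active = mean replicate protection from cytokine-induced ATP loss at least 50% and at least 75% of replicates each reaching 50%; inconclusive = meets only one of the two criteria, mean or replicate share; inactive = fails both the mean and replicate share criteria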
#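 assay system = INS-1E rat insulinoma cells | amount = 8000 cells per well | medium = phenol-red-free RPMI with 5% fetal bovine serum | doses = one compound concentration, pin transfer | timing = 48 h cytokine plus compound treatment, 10 min reagent incubation | also added = IL-1β, TNF-α and IFN-γ cytokine mix | signal = CellTiter-Glo luminescence measuring cellular ATP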
# Numbers stand for hits; n = inactive; u = inconclusive; x = not tested or not shown.
SMILES,A1 apoptosis 2,T cruzi intra,INS-1E ATP HTS
Cc1ccc(S(=O)(=O)Nc2ccc3c(c2)C(=O)N([C@@H](C)CO)C[C@H](C)[C@H](CN(C)C(=O)Nc2c(C)noc2C)O3)cc1,n,n,n
Cc1ccc(S(=O)(=O)Nc2ccc3c(c2)CC(=O)N([C@@H](C)CO)C[C@@H](C)[C@@H](CN(C)Cc2ccc(C(=O)Nc4ccccc4N)cc2)O3)cc1,n,63.5,n
C[C@H]1CN([C@@H](C)CO)C(=O)Cc2cc(NS(=O)(=O)c3ccc(F)cc3)ccc2O[C@@H]1CN(C)Cc1ccc(Oc2ccccc2)cc1,n,66,n
C[C@H](CO)N1C[C@H](C)[C@H](CN(C)CC2CCCCC2)Oc2ccc(NC(=O)Nc3ccc(C(F)(F)F)cc3)cc2C1=O,n,62,n
C[C@H](CO)N1C[C@H](C)[C@H](CN(C)Cc2ccccc2C(F)(F)F)OCc2cnnn2CCCC1=O,n,n,x
C[C@@H]1CN([C@@H](C)CO)C(=O)c2cccc(NC(=O)C3CCCCC3)c2O[C@@H]1CN(C)C(=O)Nc1ccccc1,x,n,n
C[C@@H]1CCCCO[C@@H](CN(C)S(=O)(=O)c2ccc(Cl)cc2)[C@@H](C)CN([C@H](C)CO)C(=O)c2cc(NC(=O)Nc3ccc(C(F)(F)F)cc3)ccc2O1,x,n,n
C[C@@H]1CN([C@@H](C)CO)C(=O)c2cc(NC(=O)Nc3ccc(C(F)(F)F)cc3)ccc2O[C@H]1CN(C)CC1CCCCC1,n,n,n
C[C@@H]1CCCCO[C@H](CN(C)C(=O)NC2CCCCC2)[C@H](C)CN([C@@H](C)CO)C(=O)c2cc(NC(=O)c3ccncc3)ccc2O1,n,x,x
COc1ccc(CN(C)C[C@@H]2Oc3ccc(NC(=O)Nc4ccc(F)cc4)cc3CC(=O)N([C@H](C)CO)C[C@H]2C)cc1,n,n,n
C[C@H](CO)N1C[C@H](C)[C@@H](CN(C)Cc2ccc(Oc3ccccc3)cc2)Oc2c(NC(=O)NC3CCCCC3)cccc2C1=O,x,70,n
C[C@@H]1CN([C@@H](C)CO)C(=O)c2cc(NC(=O)Nc3ccc4c(c3)OCO4)ccc2O[C@@H]1CN(C)Cc1ccc(C(F)(F)F)cc1,n,68,x
COc1ccc(CN(C)C[C@@H]2OCc3cn(nn3)CCCC(=O)N([C@@H](C)CO)C[C@@H]2C)cc1,n,n,x
C[C@H](CO)N1C[C@H](C)[C@H](CN(C)C)Oc2ccc(NS(C)(=O)=O)cc2C1=O,n,n,n
C[C@@H]1CN([C@H](C)CO)C(=O)c2cccc(NC(=O)CCCCCC(=O)Nc3ccccc3N)c2O[C@H]1CN(C)CC1CC1,x,59,n
O=C(N/N=C/c1ccncc1Br)c1ccccn1,n,n,n
CC(C)NC(=O)Nc1ccc2c(c1)CC(=O)N([C@H](C)CO)C[C@H](C)[C@H](CN(C)Cc1ccc(-c3ccccc3)cc1)O2,n,67,n
C[C@@H]1CN([C@H](C)CO)C(=O)Cc2cc(NS(=O)(=O)c3cccs3)ccc2O[C@@H]1CN(C)S(=O)(=O)c1ccccc1,n,59.3,n
COc1ccc(CN(C)C[C@@H]2OCCCC[C@H](C)Oc3ccc(NC(=O)Nc4ccc(C(F)(F)F)cc4)cc3C(=O)N([C@@H](C)CO)C[C@H]2C)cc1,n,x,x
O=C(N/N=C/c1ccc2c(c1)Cc1ccccc1-2)c1ccccc1O,n,n,n
COc1ccc(CN(C)C[C@@H]2Oc3c(NC(=O)CCCCCC(=O)Nc4ccccc4N)cccc3C(=O)N([C@H](C)CO)C[C@H]2C)cc1,n,x,x
C[C@@H]1CN([C@H](C)CO)C(=O)Cc2cc(NC(=O)Nc3ccc4c(c3)OCO4)ccc2O[C@H]1CN(C)CC1CCCCC1,n,64,n
C[C@H]1CCCCO[C@H](CN(C)S(=O)(=O)c2cn(C)cn2)[C@@H](C)CN([C@@H](C)CO)C(=O)c2cc(NC(=O)Cc3ccccc3)ccc2O1,n,x,x
C[C@@H]1CN([C@@H](C)CO)C(=O)c2cc(N(C)C)ccc2O[C@@H]1CN(C)S(=O)(=O)c1cccs1,n,n,n
C[C@@H]1CN([C@H](C)CO)C(=O)c2cccc(NC(=O)c3nc4ccccc4s3)c2O[C@@H]1CN(C)Cc1ccc(C(F)(F)F)cc1,x,n,n
SMILES,A1 apoptosis 2,T cruzi intra,INS-1E ATP HTS
C[C@H](CO)N1C[C@H](C)[C@H](CN(C)C(=O)NC2CCCCC2)Oc2ncc(-c3cccc(C(F)(F)F)c3)cc2C1=O,7.1,u,x
C[C@@H]1CN([C@H](C)CO)C(=O)CCCn2cc(nn2)CO[C@@H]1CN(C)C(=O)CCCN(C)C,n,n,x
C[C@@H]1CN([C@H](C)CO)C(=O)Cc2cc(NC(=O)CCC(F)(F)F)ccc2O[C@@H]1CN(C)Cc1ccc(C(=O)O)cc1,x,n,n
C[C@H](CO)N1C[C@H](C)[C@@H](CN(C)Cc2ccc(C(F)(F)F)cc2)Oc2ccc(NS(=O)(=O)c3ccc(Cl)cc3)cc2CC1=O,n,x,x
C[C@H](CO)N1C[C@H](C)[C@H](CN(C)Cc2ccc(-c3ccccc3)cc2)Oc2ccc(NC(=O)C3CCCCC3)cc2CC1=O,x,67,n
C[C@H]1CN([C@@H](C)CO)C(=O)c2cc(NS(=O)(=O)c3ccc(Cl)cc3)ccc2O[C@H]1CN(C)Cc1ccc(Cl)c(Cl)c1,n,x,x
C[C@@H]1CN([C@H](C)CO)C(=O)Cc2cc(N(C)C)ccc2O[C@H]1CN(C)Cc1ccc(C(=O)Nc2ccccc2N)cc1,x,69,n
C[C@H]1CCCCO[C@H](CN(C)Cc2ccc(C(=O)O)cc2)[C@@H](C)CN([C@@H](C)CO)C(=O)c2cc(NC(=O)c3ccncc3)ccc2O1,n,x,x
C[C@H](CO)N1C[C@H](C)[C@H](CN(C)C)Oc2c(NC(=O)CCCCCC(=O)Nc3ccccc3N)cccc2C1=O,n,n,n
C[C@H](CO)N1C[C@H](C)[C@@H](CN(C)Cc2ccc(-c3ccccc3)cc2)Oc2ccc(NC(=O)Nc3ccc(C(F)(F)F)cc3)cc2CC1=O,n,x,x
COc1ccc(S(=O)(=O)Nc2ccc3c(c2)C(=O)N([C@@H](C)CO)C[C@H](C)[C@H](CN(C)C(=O)NC(C)C)OCCCC[C@H](C)O3)cc1,n,x,x
C[C@@H]1CN([C@H](C)CO)C(=O)c2cccc(NC(=O)Nc3ccccc3)c2O[C@@H]1CN(C)Cc1ccc(Cl)c(Cl)c1,x,n,n
COc1ccc(CN(C)C[C@@H]2OCCCC[C@@H](C)Oc3ccc(NC(=O)Nc4ccc(C(F)(F)F)cc4)cc3C(=O)N([C@H](C)CO)C[C@@H]2C)cc1,x,63,n
COc1ccc(NC(=O)N(C)C[C@H]2Oc3c(NS(=O)(=O)c4cn(C)cn4)cccc3C(=O)N([C@@H](C)CO)C[C@@H]2C)cc1,n,n,n

# High-throughput results: PubChem, Broad Institute
